Results gathered from unrelated publications.

C[C@]12CC[C@H](n3ccnc3)CC1=CC[C@@H]1[C@@H]2CC[C@]2(C)C(n3cnc4ccccc43)=CC[C@@H]12.Cl.Cl
AUC(0-t) (male CD-1 mouse, plasma; intravenous, 1 mg/kg): 1870 ng·h/mL

CCCCCCCCCCOc1cc2c(O)c(C(=O)OCC)cnc2cc1OCC
IC50 (CHO; cell growth or viability; 72 h): > 100 µM

Nc1c2c(nc3c1C(c1ccc(Cl)c(Cl)c1)c1ccc(OCC(=O)c4ccc(Cl)cc4)cc1O3)CCCC2 (stereo not drawn)
viability (SH-SY5Y; cell growth or viability, MTT; 6.3 µM): 71.6%

O=C(Nc1ccc(Cl)cc1)Nc1cccc(-c2cccc(N3CCCC3)n2)c1
half-life (metabolic stability; rat, liver microsomes; pH 7.4): 13.4 min

Cc1cc(C)nc(Nc2ncc(C(=O)NCCc3c(C)[nH]c4ccccc34)cn2)c1
half-life (metabolic stability; male Sprague-Dawley rat, hepatocytes; 1 µM): 22 min

C[C@]12CC[C@H](O)CC1=CC[C@@H]1[C@@H]2CC[C@]2(C)C(n3cnc4ccccc43)=CC[C@@H]12.Cl
AUC(0-t) (mouse, plasma; oral, 10 mg/kg): 26.1 ng·h/mL

CCC[C@@](N)(CO)CCc1ccc(OCCCCCC(C)C)cc1
AUC(0-t) (mouse, plasma; oral, 10 mg/kg): 0.227 µM·h

COc1ccc(S(=O)(=O)Oc2ccc3c(c2)Oc2nc4c(c(N)c2C3c2cccc(OC)c2)CCCC4)cc1 (stereo not drawn)
viability (SH-SY5Y; cell growth or viability, MTT; 1.6 µM): 84.3%

CCCCCn1nc(C(=O)Nc2cccc3ccccc23)c2ccccc21
half-life (metabolic stability; Sprague-Dawley rat, liver microsomes; 1 µM, pH 7.4): 1.61 min

CN1CCCCC1Cn1cc(C(=O)c2cc([N+](=O)[O-])ccc2I)c2ccccc21 (racemic)
half-life (metabolic stability; rat, liver microsomes): 13.7 min

Nc1c2c(nc3c1C(c1cccc([N+](=O)[O-])c1)c1ccc(OS(=O)(=O)c4ccc(F)cc4)cc1O3)CCCC2 (stereo not drawn)
viability (SH-SY5Y; cell growth or viability, MTT; 25 µM): 48.8%

COc1cc2c(cc1C(=O)Nc1ccc(C(C)(C)C)cc1)CCCCC2
CC50 (NHDF; cell growth or viability, ATP luminescence; 24 h): 148 µM
